Format in all cases: cell-based
In data set [1] the test system is MEF. The experiment in a line: Cytotoxicity against mouse PARP1 deficient MEF cells assessed as reduction in cell viability at 0.016 to 100 uM after 4 to 7 days by cell-titer glo assay. An outline of the steps: (§1)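 Cells kept at 37 °C, 5% CO2, 15% O2 in RPMI 1640 with 10% FBS and 1% penicillin/streptomycin. Seeded at 1,000 cells/well and dosed 24 h later at 100–0.016 µM. Exposure lasted 4–7 days, then viability was read by CellTiter Glo luminescence. Signal was normalized to percent survival against the mean of vehicle controls. Three repeat experiments.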

Data set [2] has as its target Poly [ADP-ribose] polymerase 1 (Homo sapiens, UniProt P09874). Put plainly: Binding affinity to PARP1 in human OVCAR8 cells assessed as reduction in [125I]-KX1 binding by gamma counting analysis.
Data set [3] relates to MEF. The experiment in a line: Cytotoxicity against mouse PARP2 deficient MEF cells expressing PARP1 assessed as reduction in cell viability after 4 to 7 days by cell-titer glo assay.
The subject of data set [4] is MEF. Put plainly: Cytotoxicity against mouse wild type MEF cells assessed as reduction in cell viability after 4 to 7 days by cell-titer glo assay.
Data set [5] concerns MEF. Put plainly: Cytotoxicity against mouse PARP1 deficient MEF cells assessed as reduction in cell viability after 4 to 7 days by cell-titer glo assay.
The subject of data set [6] is MEF. The experiment in a line: Cytotoxicity against mouse wild type MEF cells assessed as reduction in cell viability at 0.016 to 100 uM after 4 to 7 days by cell-titer glo assay. In outline:
as §1

For data set [7], the system named is OVCAR-8. The experiment in a line: Cytotoxicity against human OVCAR8 cells assessed as cell survival at 10 uM after 4 to 7 days by cell-titer glo assay. The following applies: ovcar-8, 10 µM.
In data set [8] the test system is MEF. The experiment in a line: Cytotoxicity against mouse PARP2 deficient MEF cells expressing PARP1 assessed as reduction in cell viability at 0.016 to 100 uM after 4 to 7 days by cell-titer glo assay. An outline of the steps:
as §1

Sequence of Poly [ADP-ribose] polymerase 1 (P09874 whole entry): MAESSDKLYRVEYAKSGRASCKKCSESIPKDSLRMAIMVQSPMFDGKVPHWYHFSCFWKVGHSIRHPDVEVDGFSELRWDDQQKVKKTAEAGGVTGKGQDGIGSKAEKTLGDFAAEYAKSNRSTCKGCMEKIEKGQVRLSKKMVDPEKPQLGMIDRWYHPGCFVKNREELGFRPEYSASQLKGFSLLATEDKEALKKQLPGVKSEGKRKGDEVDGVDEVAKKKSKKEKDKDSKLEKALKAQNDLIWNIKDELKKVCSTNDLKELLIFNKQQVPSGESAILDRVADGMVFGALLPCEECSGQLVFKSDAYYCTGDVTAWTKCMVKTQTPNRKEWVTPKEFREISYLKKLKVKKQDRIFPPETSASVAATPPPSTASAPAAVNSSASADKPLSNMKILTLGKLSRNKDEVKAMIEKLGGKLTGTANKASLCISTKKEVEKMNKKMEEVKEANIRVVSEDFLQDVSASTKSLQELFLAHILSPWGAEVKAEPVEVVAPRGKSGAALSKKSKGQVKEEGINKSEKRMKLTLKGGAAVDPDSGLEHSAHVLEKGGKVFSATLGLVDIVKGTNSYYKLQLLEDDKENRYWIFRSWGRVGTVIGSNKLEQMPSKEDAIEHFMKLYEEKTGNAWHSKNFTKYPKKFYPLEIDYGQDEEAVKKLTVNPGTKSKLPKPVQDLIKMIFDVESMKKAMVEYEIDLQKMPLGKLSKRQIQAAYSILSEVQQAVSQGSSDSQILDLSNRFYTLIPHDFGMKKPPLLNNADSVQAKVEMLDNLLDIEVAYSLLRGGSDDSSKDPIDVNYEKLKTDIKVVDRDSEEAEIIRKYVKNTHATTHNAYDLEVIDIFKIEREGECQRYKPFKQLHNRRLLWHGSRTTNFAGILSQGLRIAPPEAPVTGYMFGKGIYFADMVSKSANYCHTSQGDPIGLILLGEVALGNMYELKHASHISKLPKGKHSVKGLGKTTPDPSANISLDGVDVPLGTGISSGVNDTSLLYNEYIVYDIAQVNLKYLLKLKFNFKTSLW

One may read the IC50 as the concentration at which inhibition is half-maximal. Usually EC50 stands for the concentration at which the effect is half-maximal. Regarding `O=C(c1cc(Cc2n[nH]c(=O)c3ccccc23)ccc1F)N1CCC2(CCCCC2)CC1`, in data set [1], the Activity is listed as below 50%. Further, in data set [2], the IC50 stood at 0.0571 µM. Moreover, the 50% effective concentration (EC50) in data set [3] and in data set [4] was 41.3 µM in each case.
For the molecule `O=C(c1cc(Cc2n[nH]c(=O)c3ccccc23)ccc1F)N1CCC2(CCCCC2)C1`, the EC50 in data set [5] was determined as 51.6 µM; in data set [3], 46.8 µM; in data set [4], 42.7 µM. Besides, in data set [2], the half-inhibitory concentration (IC50) amounted to 0.141 µM.
Take `O=C(c1cc(Cc2n[nH]c(=O)c3ccccc23)ccc1F)N1CCC12CCCCC2`: in data set [1], the Activity is below 50%. Besides, in data set [2], the IC50 was 0.284 µM. Further, the half-maximal effective concentration (EC50) in data set [3] came out at 78.8 µM; in data set [4], 32.6 µM.
Take `O=C(c1cc(Cc2n[nH]c(=O)c3ccccc23)ccc1F)N1CCC2(CCNCC2)CC1`: the Activity in data set [1] and in data set [6] was below 50% in each case. The 50% inhibitory concentration (IC50) in data set [2] turned out to be 0.234 µM. Moreover, the concentration giving a half-maximal response (EC50) in data set [3] was 59.7 µM.
On to `O=C(c1cc(Cc2n[nH]c(=O)c3ccccc23)ccc1F)N1CC2(CCC2)C1`, for which the Activity was below 50% in data set [1] and “Non-Toxic” in data set [7]. The IC50 in data set [2] came to 0.0339 µM. Besides, the results for the concentration for a half-maximal effect (EC50) in data set [3] and in data set [4] were 49 µM and 48.3 µM, respectively.
Regarding `O=C(C1CC1)N1CC2(CCN2C(=O)c2cc(Cc3n[nH]c(=O)c4ccccc34)ccc2F)C1`, the Activity in data set [1] is below 50%. Besides, the IC50 in data set [2] was found to be 0.13 µM. Further, the EC50 in data set [3] came to 46.7 µM; in data set [4] it was 53.2 µM.
With `O=C(c1cc(Cc2n[nH]c(=O)c3ccccc23)ccc1F)N1CCC2(CNC2)C1`, the Activity in data set [1], in data set [8] and in data set [6] was below 50% in each case. Also, the half-inhibitory concentration (IC50) in data set [2] worked out at 1.24 µM.
As for `CC(C)(C)OC(=O)N1CC2(CCN(C(=O)c3cc(Cc4n[nH]c(=O)c5ccccc45)ccc3F)C2)C1`, in data set [1], the Activity is recorded as below 50%. Further, the EC50 was determined as 31.8 µM in data set [3] and 29.2 µM in data set [4].
As to `O=C(c1cc(Cc2n[nH]c(=O)c3ccccc23)ccc1F)N1CC2(CCN(C(=O)C3CC3)CC2)C1`, in data set [1], the Activity is recorded as below 50%. Also, the IC50 in data set [2] was 0.1 µM. Moreover, the EC50 in data set [3] stood at 57.2 µM; in data set [4], 49.3 µM.
Consider `O=C(c1cc(Cc2n[nH]c(=O)c3ccccc23)ccc1F)N1CC2(CNC2)C1`, for which the Activity in data set [1], in data set [8] and in data set [6] was below 50% in each case. In addition, the concentration for half-maximal inhibition (IC50) in data set [2] came out at 2.39 µM.
Take `CC(C)(C)OC(=O)N1CC2(C1)CN(C(=O)c1cc(Cc3n[nH]c(=O)c4ccccc34)ccc1F)C2`: the Activity in data set [1] is recorded as below 50%. Besides, the EC50 in data set [3] is 24.7 µM; in data set [4] it was 31.1 µM.
For `O=C(C1CC1)N1CCC2(CC1)CCN2C(=O)c1cc(Cc2n[nH]c(=O)c3ccccc23)ccc1F`, the Activity in data set [1] is on record as below 50%. Moreover, the IC50 in data set [2] came out at 0.431 µM. Moreover, the EC50 came out at 44.4 µM in data set [3] and 47.5 µM in data set [4].
With `CC(C)(C)OC(=O)N1CCC2(CC1)CN(C(=O)c1cc(Cc3n[nH]c(=O)c4ccccc34)ccc1F)C2`, the EC50 in data set [5] was 49.2 µM; in data set [3], 41.5 µM; in data set [4], 23.4 µM.
On to `O=C(c1cc(Cc2n[nH]c(=O)c3ccccc23)ccc1F)N1CC2(COC2)C1`, for which, in data set [1], the Activity is below 50%. The EC50 in data set [3] came to 53.3 µM; in data set [4] it was 52.2 µM.
In the case of `O=C(c1cc(Cc2n[nH]c(=O)c3ccccc23)ccc1F)N1CCC2(CCN(C(=O)C3CC3)C2)C1` (configuration not stated), the Activity in data set [1] and in data set [6] was below 50% each time. Moreover, the IC50 in data set [2] was 2.59 µM. For the same molecule, the EC50 in data set [3] stood at 70.9 µM.
As for `O=C(c1cc(Cc2n[nH]c(=O)c3ccccc23)ccc1F)N1CCC12CCC2`, in data set [1], the Activity was below 50%. The IC50 in data set [2] worked out at 0.0365 µM. Further, the half-maximal effective concentration (EC50) in data set [3] worked out at 58.3 µM; in data set [4], 48 µM.
With `O=C(c1cc(Cc2n[nH]c(=O)c3ccccc23)ccc1F)N1CCC12CCNCC2`, the Activity in data set [1] and in data set [6] was below 50% each time. For the same molecule, the half-maximal effective concentration (EC50) in data set [3] worked out at 106 µM.
In the case of `O=C(c1cc(Cc2n[nH]c(=O)c3ccccc23)ccc1F)N1CCC2(CCNCC2)C1`, the Activity in data set [1], in data set [8] and in data set [6] was below 50% in each case. Moreover, in data set [2], the half-inhibitory concentration (IC50) is 3.88 µM.
On to `O=C(c1cc(Cc2n[nH]c(=O)c3ccccc23)ccc1F)N1CCC2(C1)CN(C(=O)C1CC1)C2`, for which the Activity in data set [1] and in data set [6] was below 50% throughout. The IC50 in data set [2] was 2.54 µM. In addition, the concentration for a half-maximal effect (EC50) in data set [3] is 61.8 µM.
On to `O=C(c1cc(Cc2n[nH]c(=O)c3ccccc23)ccc1F)N1CC2(CCCCC2)C1`, for which the EC50 turned out to be 48.3 µM in data set [5], 39.9 µM in data set [3] and 25.6 µM in data set [4]. For the same molecule, in data set [2], the 50% inhibitory concentration (IC50) came to 0.0654 µM. Further, in data set [7], the Activity result is on record as “Non-Toxic”.
Consider `CC(C)(C)OC(=O)N1CC2(CCN2C(=O)c2cc(Cc3n[nH]c(=O)c4ccccc34)ccc2F)C1`, for which, in data set [1], the Activity was below 50%. The concentration for half-maximal inhibition (IC50) in data set [2] was 0.877 µM. The EC50 came to 35.8 µM in data set [3] and 42.9 µM in data set [4].
On to `O=C(c1cc(Cc2n[nH]c(=O)c3ccccc23)ccc1F)N1CCC2(CCCC2)C1`, for which the half-maximal inhibitory concentration (IC50) in data set [2] turned out to be 0.0514 µM. Besides, the values for the 50% effective concentration (EC50) in data set [3] and in data set [4] were 55.5 µM and 31.7 µM, respectively.
In the case of `O=C(c1cc(Cc2n[nH]c(=O)c3ccccc23)ccc1F)N1CCC2(CCN(C(=O)C3CC3)CC2)C1`, in data set [1], the Activity is listed as below 50%. The IC50 in data set [2] came to 0.225 µM. In addition, the concentration for a half-maximal effect (EC50) turned out to be 61 µM in data set [3] and 41.6 µM in data set [4].
With `COC1CCN(C(=O)c2cc(Cc3n[nH]c(=O)c4ccccc34)ccc2F)CC1` [AZD2461], in data set [2], the IC50 came out at 0.0017 µM.
As to `O=C(c1cc(Cc2n[nH]c(=O)c3ccccc23)ccc1F)N1CCC12CNC2`, the Activity in data set [1], in data set [8] and in data set [6] was below 50% throughout. Further, the half-maximal inhibitory concentration (IC50) in data set [2] was 0.526 µM.
Consider `O=C(c1cc(Cc2n[nH]c(=O)c3ccccc23)ccc1F)N1CC2(CCNCC2)C1`, for which the Activity in data set [1] and in data set [6] was below 50% in each case. For the same molecule, the concentration for half-maximal inhibition (IC50) in data set [2] amounted to 1.42 µM. Further, the half-maximal effective concentration (EC50) in data set [3] was 68.5 µM.
Turning to `CC(C)(C)OC(=O)N1CCC2(CC1)CCN2C(=O)c1cc(Cc2n[nH]c(=O)c3ccccc23)ccc1F`, the Activity in data set [1] was below 50%. Besides, the 50% inhibitory concentration (IC50) in data set [2] was found to be 2.97 µM. Besides, the half-maximal effective concentration (EC50) in data set [3] stood at 33.2 µM; in data set [4] it was 23.3 µM.
As for `O=C(c1cc(Cc2n[nH]c(=O)c3ccccc23)ccc1F)N1CCC2(CCNC2)C1` (configuration not stated), the Activity in data set [1] and in data set [6] was below 50% each time. The half-inhibitory concentration (IC50) in data set [2] was 1.12 µM.
Regarding `O=C(c1cc(Cc2n[nH]c(=O)c3ccccc23)ccc1F)N1CCC2(CCC2)C1`, the Activity in data set [1] is on record as below 50%. For the same molecule, the concentration for half-maximal inhibition (IC50) in data set [2] amounted to 0.0324 µM. For the same molecule, the figures for the EC50 in data set [3] and in data set [4] were 54.7 µM and 45.2 µM, respectively.
On to `O=C(c1cc(Cc2n[nH]c(=O)c3ccccc23)ccc1F)N1CCC2(CC1)CCN(C(=O)C1CC1)CC2`, for which the EC50 in data set [5] was found to be 49.7 µM; in data set [3], 21.6 µM; in data set [4] it was 24.8 µM. Besides, in data set [7], the Activity result was “Non-Toxic”.

(Values after ChEMBL document CHEMBL4138313 (J Med Chem, 2018).)
